The structures appear in SMILES notation. The source made the active and inactive calls. The calls are words filed in the database; no cut-off is given here.

We go through one compound from ChEMBL document CHEMBL4350961, “Discovery of Pyrrolo[3,2- d]pyrimidin-4-one Derivatives as a New Class of Potent and Cell-Active Inhibitors of P300/CBP-Associated Factor Bromodomain” (J Med Chem, 2019).

In data set [1] the target is CDK17/Cyclin-Y (Homo sapiens) (UniProt Q00537+Q8ND76). Put plainly: Inhibition of human CDK17/cyclinY at 10 uM using PKSPKARKKL as substrate measured after 120 mins in presence of [gamma33P]ATP by scintillation counting method. It counts as protein-complex assay. Summed up:
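Kinase panel of 422 kinases screened by Eurofins KinaseProfiler at a single test-compound concentration of 10 µM.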

Data set [2] concerns the target Casein kinase I isoform delta (Homo sapiens) (UniProt P48730). Put plainly: Inhibition of recombinant human CK1delta (1 to 294 residues) at 10 uM using KRRRALS(p)VASLPGL as substrate measured after 40 mins in presence of [gamma33P]ATP by scintillation counting method.
For data set [3], the target named is Tribbles homolog 2 (Homo sapiens) (UniProt Q92519). Put plainly: Inhibition of recombinant full-length human TRB2 at 10 uM using RRRFRPASPLRGPPK as substrate measured after 120 mins in presence of [gamma33P]ATP by scintillation counting method.
For data set [4], the target named is Calcium/calmodulin-dependent protein kinase type II subunit delta (Homo sapiens) (UniProt Q13557). Put plainly: Inhibition of recombinant full-length human CaMK2delta at 10 uM using calmodulin as substrate measured after 40 mins in presence of [gamma33P]ATP by scintillation counting method.
Chain of Calcium/calmodulin-dependent protein kinase type II subunit delta (Homo sapiens) (Q13557 whole entry): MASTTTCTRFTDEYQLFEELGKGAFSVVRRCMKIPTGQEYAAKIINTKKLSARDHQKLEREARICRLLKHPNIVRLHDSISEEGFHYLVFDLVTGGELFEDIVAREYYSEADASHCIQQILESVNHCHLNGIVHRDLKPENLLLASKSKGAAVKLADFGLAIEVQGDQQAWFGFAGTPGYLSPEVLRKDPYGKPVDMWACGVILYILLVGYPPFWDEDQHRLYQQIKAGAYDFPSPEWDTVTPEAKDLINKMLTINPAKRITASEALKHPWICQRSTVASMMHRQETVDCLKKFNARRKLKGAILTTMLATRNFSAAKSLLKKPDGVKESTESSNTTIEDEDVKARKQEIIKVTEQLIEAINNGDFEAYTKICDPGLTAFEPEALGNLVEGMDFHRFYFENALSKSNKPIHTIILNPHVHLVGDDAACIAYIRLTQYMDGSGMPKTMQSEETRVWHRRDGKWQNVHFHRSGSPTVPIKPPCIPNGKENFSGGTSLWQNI
Data set [5] deals with Leucine-rich repeat serine/threonine-protein kinase 2 (Homo sapiens) (UniProt Q5S007). Put plainly: Inhibition of recombinant human LRRK2 (970 to end residues) at 10 uM using RLGRDKYKTLRQIRQ as substrate measured after 40 mins in presence of [gamma33P]ATP by scintillation counting method.
The target of data set [6] is Serine/threonine-protein kinase DCLK3 (Homo sapiens) (UniProt Q9C098). Put plainly: Inhibition of recombinant human DCAMKL3 (345 to end residues) at 10 uM using KKLNRTLSFAEPG as substrate measured after 40 mins in presence of [gamma33P]ATP by scintillation counting method.
For data set [7], the target named is Serine/threonine-protein kinase Nek3 (Homo sapiens) (UniProt P51956). Put plainly: Inhibition of recombinant full-length human NEK3 at 10 uM using myelin basic protein as substrate measured after 40 mins in presence of [gamma33P]ATP by scintillation counting method.
Chain of Serine/threonine-protein kinase Nek3 (Homo sapiens) (P51956 whole entry): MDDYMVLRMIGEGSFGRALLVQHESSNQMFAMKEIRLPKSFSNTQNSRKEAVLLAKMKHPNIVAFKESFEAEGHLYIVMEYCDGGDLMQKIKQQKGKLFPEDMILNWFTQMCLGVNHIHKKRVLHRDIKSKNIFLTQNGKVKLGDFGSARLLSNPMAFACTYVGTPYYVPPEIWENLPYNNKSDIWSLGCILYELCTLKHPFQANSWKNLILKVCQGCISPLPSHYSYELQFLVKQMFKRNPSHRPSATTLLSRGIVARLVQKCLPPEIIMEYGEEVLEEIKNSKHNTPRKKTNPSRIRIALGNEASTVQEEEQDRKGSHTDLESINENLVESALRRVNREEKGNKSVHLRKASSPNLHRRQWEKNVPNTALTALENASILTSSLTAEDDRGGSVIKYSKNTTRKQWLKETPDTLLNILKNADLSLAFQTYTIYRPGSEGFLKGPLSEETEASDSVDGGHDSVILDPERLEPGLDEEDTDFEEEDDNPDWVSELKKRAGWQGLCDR
For data set [8], the target named is Nucleosome-remodeling factor subunit BPTF (Homo sapiens, UniProt Q12830). Put plainly: Binding affinity to human N-terminal His-tagged FALZ by isothermal titration calorimetry. Summed up:
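Bromodomain (His-tag removed by TEV for PCAF and GCN5) in the syringe, ligand in the cell. One 0.4 μL injection, then 19 of 2 μL. Dilution heat subtracted; KD from an independent single-site binding model.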
(In general: Isothermal titration calorimetry measures the heat released or taken up as one component is titrated into another.)

The target of data set [9] is Bromodomain-containing protein 7 (Homo sapiens) (UniProt Q9NPI1). Put plainly: Binding affinity to human partial length BRD7 (L125 to R254 residues) expressed in mammalian expression system at 1 uM by BROMOscan assay. Put shortly:
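BROMOscan bromodomain cross-screen run by an outside service, compound at 1 µM against 32 recombinant bromodomains. Binding given as percent of control.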

Data set [10] addresses Interferon-induced, double-stranded RNA-activated protein kinase (Homo sapiens) (UniProt P19525). Put plainly: Inhibition of recombinant human PKR (252 to end residues) at 10 uM using RSRSRSRSRSRSRSR as substrate measured after 40 mins in presence of [gamma33P]ATP by scintillation counting method.
Data set [11] concerns the target Tyrosine-protein kinase JAK1 (Homo sapiens) (UniProt P23458). Put plainly: Inhibition of recombinant human JAK1 (866 to end residues) at 10 uM using GEEPLYWSFPAKKK as substrate measured after 40 mins in presence of [gamma33P]ATP by scintillation counting method.
Data set [12] concerns Epidermal growth factor receptor (Homo sapiens), P00533 [L858R]. Put plainly: Inhibition of recombinant human EGFR L858R mutant (696 to end residues) at 10 uM using poly(Glu, Tyr) 4:1 as substrate measured after 40 mins in presence of [gamma33P]ATP by scintillation counting method.
In data set [13] the target is Mitogen-activated protein kinase kinase kinase kinase 5 (Homo sapiens) (UniProt Q9Y4K4). Put plainly: Inhibition of recombinant full-length human MAP4K5 at 10 uM using myelin basic protein as substrate measured after 40 mins in presence of [gamma33P]ATP by scintillation counting method.
Data set [14] has as its target Serine/threonine-protein kinase WNK3 (Homo sapiens) (UniProt Q9BYP7). Put plainly: Inhibition of human WNK3 (1 to 434 residues) using myelin basic protein as substrate measured after 40 mins in presence of [gamma33P]ATP by scintillation counting method.
The nature of data set [15]: Lipophilicity, log D of the compound at pH 7.4 by HPLC analysis. It counts as physicochemical. The note with it: buffer.
For data set [16], the target named is Myosin-IIIb (Homo sapiens) (UniProt Q8WXR4). Put plainly: Inhibition of recombinant full-length human MYO3B (1 to 326 residues) at 10 uM using RLGRDKYKTLRQIRQ as substrate measured after 40 mins in presence of [gamma33P]ATP by scintillation counting method.
Data set [17] addresses Calcium/calmodulin-dependent protein kinase type II subunit gamma (Homo sapiens) (UniProt Q13555). Put plainly: Inhibition of recombinant full-length human CaMK2gamma (1 to 330 residues) at 10 uM using calmodulin as substrate measured after 40 mins in presence of [gamma33P]ATP by scintillation counting method.
For data set [18], the target named is Mitogen-activated protein kinase kinase kinase kinase 4 (Homo sapiens) (UniProt O95819). Put plainly: Inhibition of recombinant human MAP4K4 (1 to 328 residues) at 10 uM using RLGRDKYKTLRQIRQ as substrate measured after 40 mins in presence of [gamma33P]ATP by scintillation counting method.
The target of data set [19] is Epidermal growth factor receptor (Homo sapiens) (UniProt P00533). Put plainly: Inhibition of recombinant human EGFR (696 to end residues) at 10 uM using poly(Glu, Tyr) 4:1 as substrate measured after 40 mins in presence of [gamma33P]ATP by scintillation counting method.
Chain of Epidermal growth factor receptor (Homo sapiens) (P00533 whole entry): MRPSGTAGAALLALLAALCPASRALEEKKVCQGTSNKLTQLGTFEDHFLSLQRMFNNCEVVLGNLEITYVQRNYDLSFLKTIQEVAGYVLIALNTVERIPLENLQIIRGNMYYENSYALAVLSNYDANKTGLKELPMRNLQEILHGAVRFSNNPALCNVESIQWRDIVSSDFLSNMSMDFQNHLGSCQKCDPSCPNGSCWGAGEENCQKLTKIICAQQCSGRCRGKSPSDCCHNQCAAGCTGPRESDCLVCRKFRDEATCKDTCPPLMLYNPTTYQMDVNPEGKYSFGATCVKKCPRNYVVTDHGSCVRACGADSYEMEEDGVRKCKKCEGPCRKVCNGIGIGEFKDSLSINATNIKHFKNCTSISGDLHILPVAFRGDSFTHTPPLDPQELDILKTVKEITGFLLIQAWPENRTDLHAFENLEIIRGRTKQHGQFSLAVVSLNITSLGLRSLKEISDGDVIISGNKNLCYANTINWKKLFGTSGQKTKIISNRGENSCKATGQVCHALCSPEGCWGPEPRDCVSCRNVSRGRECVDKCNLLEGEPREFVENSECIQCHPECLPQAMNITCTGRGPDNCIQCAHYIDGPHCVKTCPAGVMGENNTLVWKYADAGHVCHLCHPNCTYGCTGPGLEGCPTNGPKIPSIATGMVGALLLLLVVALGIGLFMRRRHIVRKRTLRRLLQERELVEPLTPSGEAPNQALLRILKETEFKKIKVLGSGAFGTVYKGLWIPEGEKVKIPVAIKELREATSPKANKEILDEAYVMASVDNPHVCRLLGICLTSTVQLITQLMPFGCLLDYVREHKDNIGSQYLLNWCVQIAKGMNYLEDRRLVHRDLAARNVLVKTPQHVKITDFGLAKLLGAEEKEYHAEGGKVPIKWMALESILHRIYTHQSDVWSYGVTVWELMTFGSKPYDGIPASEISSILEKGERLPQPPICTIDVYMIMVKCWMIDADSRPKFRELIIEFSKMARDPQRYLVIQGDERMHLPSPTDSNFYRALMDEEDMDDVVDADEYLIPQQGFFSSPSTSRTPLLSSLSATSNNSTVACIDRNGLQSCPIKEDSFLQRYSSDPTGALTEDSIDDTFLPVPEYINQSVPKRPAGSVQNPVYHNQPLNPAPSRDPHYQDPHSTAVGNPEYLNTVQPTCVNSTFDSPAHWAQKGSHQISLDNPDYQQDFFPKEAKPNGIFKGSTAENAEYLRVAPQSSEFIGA
Data set [20] addresses NT-3 growth factor receptor (Homo sapiens) (UniProt Q16288). Put plainly: Inhibition of human TrkC (510 to end residues) using GEEPLYWSFPAKKK as substrate measured after 40 mins in presence of [gamma33P]ATP by scintillation counting method.
Data set [21] has as its target Ephrin type-A receptor 4 (Homo sapiens) (UniProt P54764). Put plainly: Inhibition of recombinant human EphA4 (601 to 892 residues) at 10 uM using poly(Glu, Tyr) 4:1 as substrate measured after 40 mins in presence of [gamma33P]ATP by scintillation counting method.
The target in data set [22] is Bromodomain-containing protein 4 (Homo sapiens) (UniProt O60885). Put plainly: Binding affinity to human N-terminal His-tagged BRD4 bromodomain1 assessed as change in melting temperature at 10 uM by SYPRO orange dye-based fluorescence assay. Summed up: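 Thermal shift with His-tagged human bromodomain at 2 μM final in 10 mM HEPES pH 7.5, 500 mM NaCl. Compound at 10 μM final with 0.1% DMSO; SYPRO Orange at 1:1000. Equilibrated 3 min at 25 °C, then heated from 25 to 95 °C at 1 °C/min. Melting temperature shift taken from fluorescence; at least duplicate.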

Chain of Bromodomain-containing protein 7 (Homo sapiens) (Q9NPI1 whole entry, the tested form may be a part): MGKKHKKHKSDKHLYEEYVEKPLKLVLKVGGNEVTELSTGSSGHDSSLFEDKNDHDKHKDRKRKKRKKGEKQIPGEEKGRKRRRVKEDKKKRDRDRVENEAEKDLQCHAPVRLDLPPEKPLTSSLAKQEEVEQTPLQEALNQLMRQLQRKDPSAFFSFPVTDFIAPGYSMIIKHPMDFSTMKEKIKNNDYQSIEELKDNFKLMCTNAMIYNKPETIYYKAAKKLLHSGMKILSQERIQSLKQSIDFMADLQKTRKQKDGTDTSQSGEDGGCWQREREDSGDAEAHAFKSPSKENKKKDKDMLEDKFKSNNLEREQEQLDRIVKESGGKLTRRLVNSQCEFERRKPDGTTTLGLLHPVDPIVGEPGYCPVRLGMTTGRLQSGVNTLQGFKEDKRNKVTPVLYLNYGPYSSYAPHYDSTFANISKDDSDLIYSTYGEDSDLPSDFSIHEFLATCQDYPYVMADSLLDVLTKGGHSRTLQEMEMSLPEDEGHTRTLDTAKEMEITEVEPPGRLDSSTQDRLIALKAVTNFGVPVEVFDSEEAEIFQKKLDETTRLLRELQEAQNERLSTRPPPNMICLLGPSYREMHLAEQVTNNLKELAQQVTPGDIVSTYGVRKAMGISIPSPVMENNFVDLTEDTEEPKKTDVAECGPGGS
Chain of Ephrin type-A receptor 4 (Homo sapiens) (P54764 whole entry, the tested form may be a part): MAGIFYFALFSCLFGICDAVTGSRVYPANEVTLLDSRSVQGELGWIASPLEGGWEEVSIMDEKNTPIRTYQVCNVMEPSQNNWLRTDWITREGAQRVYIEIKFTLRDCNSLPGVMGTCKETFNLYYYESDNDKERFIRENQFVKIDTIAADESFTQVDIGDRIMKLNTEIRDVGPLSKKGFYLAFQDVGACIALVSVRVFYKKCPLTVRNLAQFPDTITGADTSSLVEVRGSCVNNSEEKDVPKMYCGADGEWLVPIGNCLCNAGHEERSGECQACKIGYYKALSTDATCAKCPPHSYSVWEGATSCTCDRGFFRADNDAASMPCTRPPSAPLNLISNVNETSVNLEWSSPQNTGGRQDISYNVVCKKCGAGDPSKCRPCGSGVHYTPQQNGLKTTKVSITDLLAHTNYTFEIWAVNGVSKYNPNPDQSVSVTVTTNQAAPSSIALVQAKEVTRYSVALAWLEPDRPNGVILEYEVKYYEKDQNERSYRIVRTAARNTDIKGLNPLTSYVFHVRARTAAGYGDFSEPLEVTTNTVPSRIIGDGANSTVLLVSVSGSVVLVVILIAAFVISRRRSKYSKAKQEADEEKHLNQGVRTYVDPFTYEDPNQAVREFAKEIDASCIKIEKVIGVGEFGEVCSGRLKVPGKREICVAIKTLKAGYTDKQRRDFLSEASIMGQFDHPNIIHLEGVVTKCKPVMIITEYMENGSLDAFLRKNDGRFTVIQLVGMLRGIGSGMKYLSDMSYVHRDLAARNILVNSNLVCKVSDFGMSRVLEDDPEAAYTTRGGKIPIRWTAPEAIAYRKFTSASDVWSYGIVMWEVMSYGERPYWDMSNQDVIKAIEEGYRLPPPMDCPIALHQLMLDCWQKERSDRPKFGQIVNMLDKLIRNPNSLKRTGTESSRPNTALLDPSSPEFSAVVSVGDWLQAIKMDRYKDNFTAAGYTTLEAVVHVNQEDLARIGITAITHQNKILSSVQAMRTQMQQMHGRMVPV
Chain of NT-3 growth factor receptor (Homo sapiens) (Q16288 32-839 limits assumed): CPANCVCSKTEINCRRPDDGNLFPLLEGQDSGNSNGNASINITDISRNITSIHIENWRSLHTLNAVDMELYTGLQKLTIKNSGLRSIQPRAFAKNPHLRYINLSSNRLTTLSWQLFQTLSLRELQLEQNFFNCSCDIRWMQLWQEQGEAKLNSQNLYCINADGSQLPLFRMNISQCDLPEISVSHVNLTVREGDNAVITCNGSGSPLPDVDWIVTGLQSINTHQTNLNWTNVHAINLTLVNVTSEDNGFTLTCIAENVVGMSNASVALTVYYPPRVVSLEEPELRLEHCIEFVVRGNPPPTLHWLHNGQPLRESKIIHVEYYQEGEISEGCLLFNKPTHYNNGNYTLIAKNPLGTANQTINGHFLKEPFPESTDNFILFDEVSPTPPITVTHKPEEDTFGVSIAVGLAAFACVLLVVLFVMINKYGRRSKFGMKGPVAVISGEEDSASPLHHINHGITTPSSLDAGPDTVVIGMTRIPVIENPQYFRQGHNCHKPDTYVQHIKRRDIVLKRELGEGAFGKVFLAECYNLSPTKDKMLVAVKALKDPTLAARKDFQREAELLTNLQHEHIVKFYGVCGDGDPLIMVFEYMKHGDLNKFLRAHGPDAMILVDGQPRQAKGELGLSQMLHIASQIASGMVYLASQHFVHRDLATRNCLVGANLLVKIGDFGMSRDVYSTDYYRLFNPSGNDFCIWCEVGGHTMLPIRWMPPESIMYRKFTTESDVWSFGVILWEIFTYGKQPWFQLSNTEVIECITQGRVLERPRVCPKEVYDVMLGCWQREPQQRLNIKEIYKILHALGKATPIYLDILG
Chain of Casein kinase I isoform delta (Homo sapiens) (P48730 whole entry, looked up, the tested form may be a part, canonical isoform): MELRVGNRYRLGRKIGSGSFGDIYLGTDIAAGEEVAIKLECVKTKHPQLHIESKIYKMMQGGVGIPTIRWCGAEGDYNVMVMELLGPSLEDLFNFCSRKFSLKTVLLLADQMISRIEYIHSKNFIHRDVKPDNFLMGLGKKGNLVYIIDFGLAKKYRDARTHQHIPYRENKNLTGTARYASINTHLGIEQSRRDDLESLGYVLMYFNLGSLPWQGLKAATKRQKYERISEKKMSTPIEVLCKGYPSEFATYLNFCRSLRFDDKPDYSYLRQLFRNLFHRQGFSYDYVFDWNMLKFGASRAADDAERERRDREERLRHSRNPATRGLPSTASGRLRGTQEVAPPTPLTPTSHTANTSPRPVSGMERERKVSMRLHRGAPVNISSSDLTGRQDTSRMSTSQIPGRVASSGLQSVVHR

As for `CN1C[C@H](Nc2nc3cc[nH]c3c(=O)n2C)C[C@H](c2ccc3c(c2)OCCO3)C1`, the inhibition result in [1], in data set [2], in data set [3], in [4], in [5] and in [6] was “inactive” throughout. The inhibition entry in data set [7], in data set [10], in [11], in data set [12], in data set [13] and in [14] was “inactive” throughout. The inhibition result in data set [16], in data set [17], in data set [18], in data set [19], in data set [20] and in data set [21] was “inactive” throughout. In data set [8], binding was characterised by a dissociation constant (Kd) of 917 nM. In data set [9], the result was inactive. This compound registered a logD in [15] of 1.9. In addition, the ΔTm in data set [22] amounted to 0.1 °C.

As a reminder, the Kd is the equilibrium constant for the complex coming apart. A higher Kd goes with weaker binding. Usually logD stands for the decadic logarithm of the distribution of all forms, ionised or not, between an organic phase and buffer at a given pH. Low values mean a more hydrophilic compound, high ones a more lipophilic compound. A word on the ΔTm: it is the change in melting temperature against a reference sample.
